ChEMBL document CHEMBL1156237, “Antiviral activity of benzimidazole derivatives. II. Antiviral activity of 2-phenylbenzimidazole derivatives” (Bioorg Med Chem, 2010)
pEC50, pIC50: −log10 of the molar value. Active and inactive are the calls of the source.

Assays:
Coxsackievirus B2 = experiment: Antiviral activity against Human coxsackievirus B2 Ohio-1 infected in african green monkey Vero cells after 3 days by plaque reduction assay; format: functional, organism-based, Coxsackievirus B2 (strain Ohio-1); details: Enterovirus B, Vero, 72 h
Procedure, shortened: (§1)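 Plaque reduction assay. Vero 76 cells at 2 × 10^5/well, grown overnight to confluence in D-MEM with 10% FBS. Infected 2 h with 50–100 PFU/well, unadsorbed virus removed. Overlay of D-MEM with 1% inactivated FBS and 0.75% methylcellulose, with or without serial compound dilutions. Incubated at 37 °C for 3 days (HSV-1 KOS, CVB-2 Ohio-1) or 5 days (RSV A2). Fixed and stained with crystal violet in 50% ethanol; plaques counted; EC50 by linear regression.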

Poliovirus 1 = experiment: Antiviral activity against Polio virus type1 Sabin strain Chat infected in african green monkey Vero cells after 2 days by plaque reduction assay; format: functional, organism-based, Human poliovirus 1 strain Sabin; details: Enterovirus C, 48 h
[1] = Cytotoxicity against human MT4 cells after 96 hrs by MTT assay; format: cell-based; details: MT4 cells
Procedure, shortened: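 Exponentially growing MT-4 cells at 1 × 10^5 cells/mL in RPMI-1640 with 10% FCS, exposed to serial compound dilutions at 37 °C, 5% CO2. Viability by MTT after 96 h; CC50 is the concentration reducing viability of mock-infected cells by 50%.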

[2] = system: Bovine viral diarrhea virus 1; experiment: Antiviral activity against Bovine viral diarrhea virus NADL infected in MDBK cells assessed as inhibition of post viral entry pre-budding stage of replication administered at 13 hrs post infection measured after 24 to 36 hrs by plaque reduction assay; format: functional, organism-based; details: Bovine viral diarrhea virus 1-NADL
Procedure, shortened: (§2)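 MDBK monolayers inoculated at room temperature with BVDV NADL, 300 PFU (m.o.i. 0.01 PFU/cell), 60 min adsorption, washed, kept in MEM-E + 1 mM Na pyruvate + 0.5% inactivated FBS at 37 °C. Medium containing 10× compound added for one window (−1–0, 0–2, 2–4 … 12–14 h), then washed out and fresh medium given. CPE scored at 24–36 h; viral titre by plaque assay.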

[3] = system: Bovine viral diarrhea virus 1; experiment: Antiviral activity against Bovine viral diarrhea virus NADL infected in MDBK cells assessed as protection from virus-induced cytopathogenicity administered up to 6 hrs post infection measured after 24 to 36 hrs by plaque reduction assay; format: functional, organism-based; details: Bovine viral diarrhea virus 1-NADL; procedure, shortened: as §2
[4] = system: Human immunodeficiency virus 1; experiment: Antiviral activity against HIV1 3B infected in human MT4 cells assessed as protection from virus-induced cytopathogenicity after 4 days by MTT method; format: functional, organism-based
Procedure, shortened: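 MT-4 cells, 1 × 10^4/well in RPMI with or without serial compound dilutions, infected with HIV-1 IIIB, 100 CCID50 (m.o.i. 0.01). Protection from virus-induced cytopathogenicity read by MTT.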

[5] = system: Bovine viral diarrhea virus 1; experiment: Antiviral activity against Bovine viral diarrhea virus NADL infected in MDBK cells assessed as protection from virus-induced cytopathogenicity after 3 to 4 days by MTT method; format: functional, organism-based, Bovine viral diarrhea virus 1-NADL; details: Bovine viral diarrhea virus isolates and strains, MDBK
Procedure, shortened: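 Cytopathogenicity protection assay. MDBK cells at 3 × 10^4/well, grown overnight to confluence. Infected with BVDV NADL at m.o.i. 0.01 in MEM-E with 0.5% inactivated FBS, 1 mM Na pyruvate and 1% kanamycin. Serial compound dilutions added after 1 h. After 3–4 days at 37 °C, viability read by MTT; EC50 is the concentration giving 50% protection.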

Yellow fever virus = experiment: Antiviral activity against Yellow fever virus 17D infected in BHK cells assessed as protection from virus-induced cytopathogenicity after 3 to 4 days by MTT method; format: functional, organism-based
[6] = Cytotoxicity against MDBK cells after 48 to 96 hrs by MTT assay; format: cell-based, Bos taurus; details: cattle, MDBK cells
Procedure, shortened: (§3)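 Cell seeding: MDBK at 6 × 10^5 cells/mL in MEM-E with 10% horse serum and 1 mM Na pyruvate; BHK at 1 × 10^6 cells/mL in MEM-E with 10% FBS. Serial compound dilutions, 37 °C, 5% CO2. Viability of mock-infected cells by MTT after 48–96 h; CC50 is the concentration reducing viability by 50%.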

[7] = Selectivity index, ratio of CC50 for MDBK cells to EC50 for Bovine viral diarrhea virus NADL; format: toxicity, cell-based; details: cattle, read-out: Ratio CC50/EC50
Human alphaherpesvirus 1 = experiment: Antiviral activity against HSV1 KOS infected in african green monkey Vero cells after 3 days by plaque reduction assay; format: functional, organism-based; details: Human alphaherpesvirus 1, KOS, 72 h; procedure, shortened: as §1
Hepatitis C virus [8] = experiment: Inhibition of HCV 1b NS5B Cdelta21 RNA dependent RNA polymerase expressed in Escherichia coli after 30 mins by fluorescence assay; format: functional, Hepatitis C virus subtype 1b; details: 0.5 h
Procedure, shortened: (§4)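 N-His-tagged NS5B from E. coli Rosetta2(DE3)pLysS (BVDV C-terminal Δ24; HCV1b Δ21), Ni-NTA purified, 500–600 ng per 20 µL reaction. Template 10 µg/mL poly(rC), primer 0.1 µg/mL oligo(rG)12, substrate 80 µM GTP; 20 mM Tris pH 7.0, 0.5 mM MnCl2 or 5 mM MgCl2, 5% DMSO. Enzyme pre-incubated with drug 30 min at room temperature.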

Hepatitis C virus [9] = experiment: Antiviral activity against HCV Con1 expressed in human HuH7 cells assessed as NS4A expression after 72 hrs by ELISA-based replicon assay; format: functional, organism-based, Hepacivirus hominis; details: isolate Con1, Huh-7, 72 h
Procedure, shortened: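 GS4.1 cells (Huh-7 carrying HCV Con1 subgenomic replicon) at 7.5 × 10^3/well. Ten twofold compound dilutions (top 75 µM), 0.5% DMSO, 72 h at 37 °C; replicon-free Huh-7 as negative control. NS4A measured by ELISA with anti-NS4A mAb A-236, peroxidase secondary and o-phenylenediamine, absorbance 492 nm. EC50 by four-parameter sigmoidal fit.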

[10] = Cytotoxicity against human HuH7 cells after 72 hrs; format: cell-based, Huh-7
Procedure, shortened: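 GS4.1 replicon cells treated as in the replicon assay (twofold dilutions up to 75 µM, 72 h). Viability by CellTiter 96 AQueous One Solution; CC50 from % cytotoxicity versus concentration.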

[11] = Selectivity index, ratio of CC50 for human MT4 cells to EC50 for Bovine viral diarrhea virus NADL; format: toxicity, cell-based; details: read-out: Ratio CC50/EC50
[12] = system: Vesicular stomatitis virus; experiment: Antiviral activity against VSV Indiana lab infected in african green monkey Vero cells after 2 days by plaque reduction assay; format: functional, organism-based
[13] = Inhibition of Bovine viral diarrhea virus NADL NS5B Cdelta24 RNA dependent RNA polymerase expressed in Escherichia coli after 30 mins by fluorescence assay; design: species or system Bovine viral diarrhea virus 1-NADL; procedure, shortened: as §4
[14] = system: Bovine viral diarrhea virus 1; experiment: Antiviral activity against Bovine viral diarrhea virus NADL infected in MDBK cells assessed as inhibition of viral replication administered up to 4 hrs post infection measured after 24 to 36 hrs by plaque reduction assay; format: functional, organism-based; details: Bovine viral diarrhea virus 1-NADL; procedure, shortened: as §2
[15] = Cytotoxicity against african green monkey Vero cells; format: cell-based; details: chlorocebus sabaeus
Procedure, shortened: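 Vero 76 monolayers exposed to serial compound dilutions, run in parallel on the same 24-well plates as the plaque-reduction assays. CC50 is the concentration reducing viability of mock-infected cells by 50%.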

[16] = Cytotoxicity against BHK cells after 48 to 96 hrs by MTT assay; format: cell-based, Mesocricetus auratus; details: hamster; procedure, shortened: as §3

SMILES	pEC50 (Coxsackievirus B2)	pEC50 (Poliovirus 1)	CC50 at 96 h [1]	Activity [2]	Activity [3]	Activity [4]	pEC50 [5]	pEC50 (Yellow fever virus)	CC50 [6]	selectivity ratio [7]	pEC50 (Human alphaherpesvirus 1)	pIC50 (Hepatitis C virus [8])	pEC50 (Hepatitis C virus [9])	CC50 at 72 h [10]	selectivity ratio [11]	Activity [12]	pIC50 [13]	Activity [14]	CC50 [15]	CC50 [16]
CC(=O)Nc1ccc(-c2nc3cc([N+](=O)[O-])ccc3[nH]2)cc1	< 4.00	< 4.00	> 100 µM	Active	Active	inactive	6.10	< 4.00	> 100 µM	> 125	< 4.00	4.52	4.42	> 90 µM	> 125	inactive	4.92	Active	> 100 µM	> 100 µM
Nc1ccc(-c2nc3cc([N+](=O)[O-])ccc3[nH]2)cc1	< 4.00	< 4.00	100 µM			inactive	5.82	< 4.00	79 µM	53	< 4.00	4.48			67	inactive	4.74		> 100 µM	> 100 µM
